Reference: ChEMBL document CHEMBL5661979, “Pharmacological inhibition of BMK1 suppresses tumor growth through promyelocytic leukemia protein” (Cancer Cell, 2010)
Active and inactive are the calls of the source. The calls are words filed in the database; no cut-off is given here.

Legend:
[1] = Inhibition of CK1g1/g2/g3 in human HeLa cells lysate at 2 uM pre incubated for 15 mins followed by ADP acyl phosphate probe addition and measured after 10 mins by LC-MS/MS analysis relative to control; conditions: 25 min, condition cancer
[2] = target: Phosphorylase b kinase gamma catalytic chain, liver/testis isoform (Homo sapiens, UniProt P15735); test: Inhibition of PHKg2 in human HeLa cells lysate pre incubated for 15 mins followed by ATP acyl phosphate probe addition and measured after 10 mins by LC-MS/MS analysis; type: subcellular
[3] = target: DNA-dependent protein kinase catalytic subunit (Homo sapiens, UniProt P78527); test: Inhibition of PRKDC in human HeLa cells lysate pre incubated for 15 mins followed by ADP acyl phosphate probe addition and measured after 10 mins by LC-MS/MS analysis; type: subcellular
[4] = target: T1, Phosphatidylinositol 5-phosphate 4-kinase type-2 alpha (Homo sapiens) (UniProt P48426); test: Inhibition of PIP5K2A LIP1 site in human HeLa cells lysate at 50 uM pre incubated for 15 mins followed by ADP acyl phosphate probe addition and measured after 10 mins by LC-MS/MS analysis relative to control; type: subcellular; conditions: time 25.0 min
T1 sequence (whole entry): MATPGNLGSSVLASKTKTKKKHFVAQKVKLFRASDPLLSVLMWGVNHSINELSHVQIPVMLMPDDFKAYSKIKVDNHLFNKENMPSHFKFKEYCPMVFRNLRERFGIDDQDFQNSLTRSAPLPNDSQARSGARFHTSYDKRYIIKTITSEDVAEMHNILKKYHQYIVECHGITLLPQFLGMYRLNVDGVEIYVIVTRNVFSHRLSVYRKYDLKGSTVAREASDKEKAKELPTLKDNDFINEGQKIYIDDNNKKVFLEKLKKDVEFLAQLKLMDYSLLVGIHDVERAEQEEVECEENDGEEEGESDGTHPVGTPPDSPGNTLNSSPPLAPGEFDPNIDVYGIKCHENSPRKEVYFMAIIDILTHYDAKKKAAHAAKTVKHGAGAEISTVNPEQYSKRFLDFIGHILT

[5] = target: Mitogen-activated protein kinase kinase kinase 1 (Homo sapiens, UniProt Q13233); test: Inhibition of MAP3K1 in human HeLa cells lysate at 2 uM pre incubated for 15 mins followed by ADP acyl phosphate probe addition and measured after 10 mins by LC-MS/MS analysis relative to control; type: subcellular; conditions: time 25.0 min
[6] = Inhibition of CDK5/PRKX/PRKY in human HeLa cells lysate at 50 uM pre incubated for 15 mins followed by ADP acyl phosphate probe addition and measured after 10 mins by LC-MS/MS analysis relative to control; conditions: 25 min, condition cancer
Procedure, shortened: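 KiNativ profiling in HeLa lysate (5 mg/mL total protein). Lysate incubated 15 min with inhibitor at 50, 10, 2, 0.8 or 0 μM. ATP or ADP acylphosphate probe then added (5 μM final) and reacted 10 min. Reaction stopped with urea and analysed by targeted MS, using up to four fragment ions per kinase peptide-probe conjugate. % inhibition taken against untreated lysate. Run in duplicate.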

[7] = Inhibition of MSK1/2 domain 1 in human HeLa cells lysate at 2 uM pre incubated for 15 mins followed by ATP acyl phosphate probe addition and measured after 10 mins by LC-MS/MS analysis relative to control; conditions: 25 min, condition cancer
[8] = Toxicity in C57Bl/6 mouse assessed as effect on locomotor activity at 50 mg/kg, ip for 14 days; type: organism-based; conditions: in vivo, 336 h, time 14 day
[9] = target: Dual specificity mitogen-activated protein kinase kinase; MEK1/2 (Homo sapiens, UniProt P36507+Q02750); test: Inhibition of MAP2K1/MAP2K2 in human HeLa cells lysate at 2 uM pre incubated for 15 mins followed by ATP acyl phosphate probe addition and measured after 10 mins by LC-MS/MS analysis relative to control; type: subcellular; conditions: time 25.0 min
[10] = target: Phosphatidylinositol 4-phosphate 3-kinase C2 domain-containing subunit beta (Homo sapiens, UniProt O00750); test: Inhibition of PIK3C2B in human HeLa cells lysate at 10 uM pre incubated for 15 mins followed by ATP acyl phosphate probe addition and measured after 10 mins by LC-MS/MS analysis relative to control; type: subcellular; conditions: time 25.0 min
[11] = target: Interferon-induced, double-stranded RNA-activated protein kinase (Homo sapiens, UniProt P19525); test: Inhibition of PKR in human HeLa cells lysate at 10 uM pre incubated for 15 mins followed by ATP acyl phosphate probe addition and measured after 10 mins by LC-MS/MS analysis relative to control; type: subcellular; conditions: time 25.0 min
[12] = Inhibition of MSK1/2 domain 1 in human HeLa cells lysate at 10 uM pre incubated for 15 mins followed by ATP acyl phosphate probe addition and measured after 10 mins by LC-MS/MS analysis relative to control; conditions: 25 min, condition cancer
Mus musculus = test: Antiangiogenic activity in C57Bl/6 mouse implanted with matrigel assessed as reduction in bFGF-induced angiogenesis at 50 mg/kg, ip for 6 days by Masson's trichrome staining based assay; type: functional, organism-based; conditions: time 6.0 day
Procedure, shortened: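 Mice were implanted with Matrigel containing 400 ng/mL bFGF. From the next day they received drug or vehicle for 6 days. Plugs were then harvested, sectioned and stained with Masson's trichrome; hemoglobin content of the plugs was also measured. n = 6 mice, 9 slices.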

[13] = target: Ribosomal protein S6 kinase alpha-3 (Homo sapiens, UniProt P51812); test: Inhibition of RSK2 domain 1 in human HeLa cells lysate pre incubated for 15 mins followed by ADP acyl phosphate probe addition and measured after 10 mins by LC-MS/MS analysis; type: subcellular
[14] = Toxicity in C57Bl/6 mouse assessed as effect on amylase level at 50 mg/kg, ip for 14 days (reference value: 1027 U/L); type: organism-based; conditions: in vivo, 336 h, time 14 day
PKC alpha and beta-2 = PKC alpha and beta-2 (Homo sapiens, UniProt P17252+P05771); test: Inhibition of PKCalpha/beta in human HeLa cells lysate at 50 uM pre incubated for 15 mins followed by ATP acyl phosphate probe addition and measured after 10 mins by LC-MS/MS analysis relative to control; type: subcellular; conditions: time 25.0 min
[15] = target: T2, Serine/threonine-protein kinase ULK3 (Homo sapiens) (UniProt Q6PHR2); test: Inhibition of ULK3 in human HeLa cells lysate at 2 uM pre incubated for 15 mins followed by ADP acyl phosphate probe addition and measured after 10 mins by LC-MS/MS analysis relative to control; type: subcellular; conditions: time 25.0 min
T2 sequence (whole entry): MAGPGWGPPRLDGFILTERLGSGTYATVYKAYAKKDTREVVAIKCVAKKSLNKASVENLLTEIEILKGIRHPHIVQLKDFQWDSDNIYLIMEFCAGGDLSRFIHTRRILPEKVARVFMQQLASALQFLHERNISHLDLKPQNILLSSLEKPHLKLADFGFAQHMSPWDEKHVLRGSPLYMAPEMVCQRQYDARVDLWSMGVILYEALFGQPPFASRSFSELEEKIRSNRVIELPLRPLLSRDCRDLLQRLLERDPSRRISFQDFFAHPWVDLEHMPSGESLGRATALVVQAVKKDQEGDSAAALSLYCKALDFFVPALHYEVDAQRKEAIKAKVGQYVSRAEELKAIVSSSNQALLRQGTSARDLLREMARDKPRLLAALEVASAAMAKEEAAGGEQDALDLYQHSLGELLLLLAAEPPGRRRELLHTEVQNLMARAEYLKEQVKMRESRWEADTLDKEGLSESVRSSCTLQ

Sequence of Mitogen-activated protein kinase kinase kinase 1 (Q13233 whole entry): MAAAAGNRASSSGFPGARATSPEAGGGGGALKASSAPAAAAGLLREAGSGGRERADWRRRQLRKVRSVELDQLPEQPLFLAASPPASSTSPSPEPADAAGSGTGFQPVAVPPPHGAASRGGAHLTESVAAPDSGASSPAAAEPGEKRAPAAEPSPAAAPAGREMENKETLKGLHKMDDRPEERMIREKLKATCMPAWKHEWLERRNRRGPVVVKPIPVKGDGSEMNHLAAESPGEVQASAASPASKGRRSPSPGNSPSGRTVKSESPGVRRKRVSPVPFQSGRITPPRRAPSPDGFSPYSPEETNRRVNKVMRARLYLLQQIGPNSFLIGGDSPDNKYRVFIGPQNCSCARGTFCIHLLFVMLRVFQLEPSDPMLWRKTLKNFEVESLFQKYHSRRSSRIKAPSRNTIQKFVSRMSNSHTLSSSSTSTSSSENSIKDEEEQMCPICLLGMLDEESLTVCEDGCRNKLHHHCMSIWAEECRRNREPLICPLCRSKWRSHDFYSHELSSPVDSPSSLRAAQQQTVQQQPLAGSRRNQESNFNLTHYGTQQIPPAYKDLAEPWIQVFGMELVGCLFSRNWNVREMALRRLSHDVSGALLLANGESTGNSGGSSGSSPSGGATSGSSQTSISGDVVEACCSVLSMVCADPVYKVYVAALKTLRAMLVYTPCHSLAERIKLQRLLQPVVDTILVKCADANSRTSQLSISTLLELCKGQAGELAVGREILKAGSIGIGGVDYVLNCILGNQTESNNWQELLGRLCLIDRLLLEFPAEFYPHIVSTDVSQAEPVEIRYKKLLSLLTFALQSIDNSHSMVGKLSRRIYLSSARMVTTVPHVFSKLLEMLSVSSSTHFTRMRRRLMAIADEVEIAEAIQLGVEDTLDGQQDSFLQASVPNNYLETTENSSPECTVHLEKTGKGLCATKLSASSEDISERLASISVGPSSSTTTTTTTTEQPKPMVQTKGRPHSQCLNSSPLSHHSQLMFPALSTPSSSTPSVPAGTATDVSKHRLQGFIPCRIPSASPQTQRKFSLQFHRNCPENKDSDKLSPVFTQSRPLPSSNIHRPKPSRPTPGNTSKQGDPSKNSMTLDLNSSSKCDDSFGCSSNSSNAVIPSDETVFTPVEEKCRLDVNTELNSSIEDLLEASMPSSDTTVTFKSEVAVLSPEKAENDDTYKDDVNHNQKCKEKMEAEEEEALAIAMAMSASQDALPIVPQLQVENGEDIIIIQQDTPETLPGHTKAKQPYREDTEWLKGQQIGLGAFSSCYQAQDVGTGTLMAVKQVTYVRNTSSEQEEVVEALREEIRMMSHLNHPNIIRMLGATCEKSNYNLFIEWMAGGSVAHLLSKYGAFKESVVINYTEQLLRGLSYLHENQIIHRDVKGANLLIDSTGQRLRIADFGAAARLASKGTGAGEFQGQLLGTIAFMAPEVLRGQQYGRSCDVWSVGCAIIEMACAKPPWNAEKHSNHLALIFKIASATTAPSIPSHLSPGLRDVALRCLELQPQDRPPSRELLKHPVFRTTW
Sequence of Phosphorylase b kinase gamma catalytic chain, liver/testis isoform (P15735 whole entry, canonical isoform): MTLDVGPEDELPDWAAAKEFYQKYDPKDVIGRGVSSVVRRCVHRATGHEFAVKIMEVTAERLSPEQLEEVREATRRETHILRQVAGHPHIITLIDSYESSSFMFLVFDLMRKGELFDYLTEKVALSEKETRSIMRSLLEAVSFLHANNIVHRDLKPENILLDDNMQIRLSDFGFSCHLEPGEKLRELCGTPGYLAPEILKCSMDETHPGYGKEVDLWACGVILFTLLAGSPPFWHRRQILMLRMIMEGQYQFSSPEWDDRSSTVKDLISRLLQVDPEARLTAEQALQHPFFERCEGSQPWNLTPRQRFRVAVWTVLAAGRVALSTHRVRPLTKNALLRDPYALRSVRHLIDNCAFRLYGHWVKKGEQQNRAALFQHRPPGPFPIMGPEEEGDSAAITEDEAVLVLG
Sequence of Dual specificity mitogen-activated protein kinase kinase; MEK1/2 (P36507 whole entry, looked up, the tested form may be a part): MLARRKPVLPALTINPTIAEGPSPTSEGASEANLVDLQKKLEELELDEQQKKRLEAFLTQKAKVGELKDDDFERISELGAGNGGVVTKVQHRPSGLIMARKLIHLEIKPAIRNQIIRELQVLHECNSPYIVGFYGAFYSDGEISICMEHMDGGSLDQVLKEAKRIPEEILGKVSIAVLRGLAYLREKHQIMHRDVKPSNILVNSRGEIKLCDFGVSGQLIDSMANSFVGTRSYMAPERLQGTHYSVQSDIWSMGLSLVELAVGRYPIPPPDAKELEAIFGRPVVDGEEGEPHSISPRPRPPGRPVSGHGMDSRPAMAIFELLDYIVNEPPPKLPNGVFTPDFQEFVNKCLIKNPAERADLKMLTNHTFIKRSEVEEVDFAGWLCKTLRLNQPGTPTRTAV
Sequence of Dual specificity mitogen-activated protein kinase kinase; MEK1/2 (Q02750 whole entry, looked up, the tested form may be a part): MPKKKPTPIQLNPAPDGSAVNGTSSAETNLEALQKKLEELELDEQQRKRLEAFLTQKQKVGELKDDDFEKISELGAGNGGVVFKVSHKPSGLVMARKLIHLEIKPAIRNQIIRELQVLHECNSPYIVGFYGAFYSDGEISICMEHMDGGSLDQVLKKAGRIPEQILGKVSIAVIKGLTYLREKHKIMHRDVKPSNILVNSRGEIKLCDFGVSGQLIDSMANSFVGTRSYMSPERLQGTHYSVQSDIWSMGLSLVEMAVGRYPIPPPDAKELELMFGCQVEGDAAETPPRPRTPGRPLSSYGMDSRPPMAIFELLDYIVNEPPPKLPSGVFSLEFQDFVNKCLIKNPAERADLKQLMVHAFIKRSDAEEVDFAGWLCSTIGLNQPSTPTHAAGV
Sequence of PKC alpha and beta-2 (P05771 whole entry, looked up): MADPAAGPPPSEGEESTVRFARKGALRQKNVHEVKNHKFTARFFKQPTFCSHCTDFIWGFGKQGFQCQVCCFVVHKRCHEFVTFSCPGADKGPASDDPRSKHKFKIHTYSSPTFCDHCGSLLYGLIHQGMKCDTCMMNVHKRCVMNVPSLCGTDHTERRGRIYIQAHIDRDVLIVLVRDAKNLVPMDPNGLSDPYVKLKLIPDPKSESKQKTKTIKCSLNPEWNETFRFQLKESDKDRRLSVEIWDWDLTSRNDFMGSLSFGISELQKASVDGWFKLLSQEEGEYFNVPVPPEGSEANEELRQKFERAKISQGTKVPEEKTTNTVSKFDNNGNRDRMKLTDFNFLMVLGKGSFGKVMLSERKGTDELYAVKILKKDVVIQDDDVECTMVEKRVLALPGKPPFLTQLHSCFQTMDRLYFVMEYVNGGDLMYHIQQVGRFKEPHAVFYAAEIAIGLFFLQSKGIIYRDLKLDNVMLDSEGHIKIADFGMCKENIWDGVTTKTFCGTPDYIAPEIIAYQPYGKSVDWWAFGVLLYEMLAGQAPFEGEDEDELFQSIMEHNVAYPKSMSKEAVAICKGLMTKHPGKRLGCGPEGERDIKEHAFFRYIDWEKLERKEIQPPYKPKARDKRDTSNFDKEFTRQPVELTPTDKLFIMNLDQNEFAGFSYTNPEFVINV
Sequence of Interferon-induced, double-stranded RNA-activated protein kinase (P19525 whole entry): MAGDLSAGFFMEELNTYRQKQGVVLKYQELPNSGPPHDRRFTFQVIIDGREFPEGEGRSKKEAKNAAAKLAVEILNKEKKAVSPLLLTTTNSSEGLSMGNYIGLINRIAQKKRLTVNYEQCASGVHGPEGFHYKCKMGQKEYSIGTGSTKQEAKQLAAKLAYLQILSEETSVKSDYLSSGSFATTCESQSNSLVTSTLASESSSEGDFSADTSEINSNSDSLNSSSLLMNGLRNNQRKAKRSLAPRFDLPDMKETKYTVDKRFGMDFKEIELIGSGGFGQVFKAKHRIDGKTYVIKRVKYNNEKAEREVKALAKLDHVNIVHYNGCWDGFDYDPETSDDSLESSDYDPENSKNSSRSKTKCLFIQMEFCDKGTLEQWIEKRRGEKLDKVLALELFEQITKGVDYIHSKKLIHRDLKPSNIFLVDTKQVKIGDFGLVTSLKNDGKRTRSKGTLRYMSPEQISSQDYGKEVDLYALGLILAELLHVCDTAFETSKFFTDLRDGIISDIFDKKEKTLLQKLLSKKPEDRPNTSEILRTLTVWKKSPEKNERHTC

In the case of `CCOc1cc(N2CCC(O)CC2)ccc1Nc1ncc2c(n1)N(C)c1ccccc1C(=O)N2C`, the inhibition at 2 µM [1] is reported as 61.7%, the IC50 [2] is reported as > 50 µM and the IC50 [3] is reported as > 50 µM. For the same compound, the inhibition [4] was 16.2%, the inhibition [5] was 11.5% and the inhibition at 50 µM [6] was -10%. The inhibition at 2 µM [7] was -4.6%, the Activity [8] was “Non-Toxic” and the inhibition [9] was 0.6%. The inhibition [10] was 6.5%, the inhibition [11] was -2.3% and the inhibition at 10 µM [12] was -10.6%. For the same compound, the Activity (Mus musculus) was “Active”, the IC50 [13] was > 50 µM and the Activity [14] was 664 U/L. It also gave an inhibition (PKC alpha and beta-2) of 14.4% and an inhibition [15] of 18.8%.
